Test results published in ChEMBL document CHEMBL5331128, “Alicyclic Ring Size Variation of 4-Phenyl-2-naphthoic Acid Derivatives as P2Y14 Receptor Antagonists” (J Med Chem, 2023).
Activity calls are given as the source filed them.

Key:
[1] = Half life in CD-1 mouse at 10 mg/kg,po and measured upto 24 hrs by LC-MS/MS analysis; format: ADME, organism-based; details: in vivo
How it was run: (§1)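 Female CD1 mice given double ester/carbamate prodrug by oral gavage. Plasma levels of both prodrug and released parent acid followed over time to give Cmax, t1/2, AUCinf and %F.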

[2] = Cmax in CD-1 mouse at 10 mg/kg,po and measured at 1 hrs by LC-MS/MS analysis; format: ADME, organism-based; set-up: dose 10 mg/kg, time 1 hrs, route po; details: in vivo; how it was run: as §1
[3] = Oral bioavailability in CD-1 mouse at 10 mg/kg and measured upto 24 hrs by LC-MS/MS analysis; format: ADME, organism-based; details: in vivo; how it was run: as §1
[4] = Prodrug conversion in CD-1 mouse plasma assessed as AUC (0 to infinity) of 4-(4-(piperidin-4-yl)phenyl)-7-(4-(trifluoromethyl)phenyl)-2-naphthoic acid at 10 mg/kg,po and measured upto 24 hrs by LC-MS/MS analysis; format: ADME, organism-based; set-up: time < 24 hrs, dose 10 mg/kg, route po; details: in vivo; how it was run: as §1
Mus musculus [5] = experiment: Antiallodynic activity in CCI surgery neuropathic pain Hsd:ICR mouse model assessed as reversal of mechano-allodynia by measuring paw withdrawal threshold at 10 micromol/kg,ip and measured upto 5 days by von frey test; format: functional, organism-based; details: dose 10.0 µmol/kg, time <= 5.0 day
How it was run: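 CCI neuropathic pain in adult male Hsd:ICR (CD-1) mice (20–30 g). Single i.p. injection on day 7 after sciatic nerve constriction, at peak pain. Vehicle 10% (Kolliphor HS 15:DMSO 5:95) in saline, 0.2 mL. Paw withdrawal threshold by von Frey filaments on ipsilateral and contralateral hindpaws. Mean ± SD; two-way ANOVA with Dunnett's test versus day 0 and day 7.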

[6] = AUC (0 to infinity) in CD-1 mouse at 10 mg/kg,po and measured upto 24 hrs by LC-MS/MS analysis; format: ADME, organism-based; set-up: time < 24 hrs, dose 10 mg/kg, route po; details: in vivo; how it was run: as §1
[7] = Prodrug conversion in CD-1 mouse plasma assessed as Cmax of 4-(4-(piperidin-4-yl)phenyl)-7-(4-(trifluoromethyl)phenyl)-2-naphthoic acid at 10 mg/kg,po and measured upto 24 hrs by LC-MS/MS analysis; format: ADME, organism-based; set-up: dose 10 mg/kg, time < 24 hrs, route po; details: in vivo; how it was run: as §1
Mus musculus [8] = experiment: Antiallodynic activity in CCI surgery neuropathic pain Hsd:ICR mouse model assessed as reversal of mechano-allodynia by measuring paw withdrawal threshold at 10 micromol/kg,po and measured upto 6 hrs by von frey test; format: functional, organism-based; details: dose 10.0 µmol/kg
How it was run: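 CCI neuropathic pain in adult male CD-1 mice. Single oral gavage dose of 10 μmol/kg on day 7 post-surgery. Vehicle 5% DMSO + 10% (Kolliphor HS 15:DMSO 5:95) in 0.5% methylcellulose, 0.2 mL. Von Frey paw withdrawal threshold on both hindpaws. Mean ± SD; two-way ANOVA with Dunnett's test.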

[9] = Prodrug conversion in CD-1 mouse plasma assessed as Tmax of 4-(4-(piperidin-4-yl)phenyl)-7-(4-(trifluoromethyl)phenyl)-2-naphthoic acid at 10 mg/kg,po and measured upto 24 hrs by LC-MS/MS analysis; format: ADME, organism-based; details: in vivo
How it was run: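 Double prodrug of the active acid given by oral gavage to female CD1 mice. Plasma levels of prodrug and released active drug followed over time to establish the conversion course. Peak time read for the active drug.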

CCOC(=O)N1CCC(c2ccc(-c3cc(C(=O)OCC(=O)N(C)C)cc4cc(-c5ccc(C(F)(F)F)cc5)ccc34)cc2)CC1
t1/2 [1]: 1.45 h | Cmax [2]: 2000 ng/mL | bioavailability [3]: 6.9% | AUC [4]: 515 ng·h/mL | Activity (Mus musculus [5]): Active | AUC(0-inf) [6]: 1780 ng·h/mL | Cmax [7]: 33 ng/mL | Activity (Mus musculus [8]): Active | Tmax [9]: 7 h
